From ChEMBL document CHEMBL3259517, “Synthesis and evaluation of phosphorus containing, specific CDK9/CycT1 inhibitors” (J Med Chem, 2014)

Assays:
CDK9/cyclin T1 = CDK9/cyclin T1 (Homo sapiens, UniProt P50750); experiment: Inhibition of CDK9/CycT1 (unknown origin) using TAMRA-Rbtide and ATP as substrate after 1 hr; type: protein-complex assay
[1] = target: Cyclin-dependent kinase 2/cyclin E1 (Homo sapiens) (UniProt P24864+P24941); experiment: Inhibition of CDK2/CycE (unknown origin) using FAM labeled peptide as substrate at 10 uM by IMAP FAM FP assay; type: protein-complex assay
Procedure, shortened: (§1)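 Run by contract partners as an IMAP fluorescence polarization assay. […] Enzyme amount was set to give 50% substrate turnover. Compounds were added in DMSO, IMAP binding solution added after the kinase step, then FP read.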

[2] = target: Cyclin-dependent kinase 4/cyclin D1 (Homo sapiens) (UniProt P11802+P24385); experiment: Inhibition of CDK4/CycD1 (unknown origin) using FAM labeled peptide as substrate at 10 uM by IMAP FAM FP assay; type: protein-complex assay; procedure, shortened: as §1
[3] = Cytotoxicity against human MT4 cells assessed as cell viability at 2500 nM after 7 days by MTT assay relative to control; type: cell-based; settings: read-out: Activity
Procedure, shortened: (§2)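 MT4 cells (2−3 × 10⁴/well) in RPMI1640 with 10% FCS, penicillin and streptomycin, exposed to compound at 2500 or 1250 nM for 7 days at 37 °C, 5% CO2. MTT added for 4 h, supernatant removed, formazan dissolved in DMSO, absorbance read at 540 nm. Viability expressed relative to untreated cells (100%).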

[4] = Cytotoxicity against human MT4 cells assessed as cell viability at 1250 nM after 7 days by MTT assay relative to control; type: cell-based; settings: read-out: Activity; procedure, shortened: as §2
[5] = system: Human immunodeficiency virus 1; experiment: Antiviral activity against HIV1 HTLV-3B infected in human MT4 cells assessed as inhibition of virus proliferation by measuring host cell viability at 1250 nM relative to control; type: functional
Procedure, shortened: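 HIV-1 HTLV-IIIB (3400 TCID50/mL per well; titre set by virus yield assay) infected MT4 cells, 2−3 × 10⁴/well in RPMI1640 with 10% FCS, penicillin and streptomycin, cultured as for the 7-day viability assay (37 °C, 5% CO2). Test compounds were at 1250 nM and AZT control at 25 nM. Read-out was MTT (4 h, DMSO, A540), given relative to infected untreated cells (100%).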

CDK9/cyclin T1, sequence (O60563 whole entry): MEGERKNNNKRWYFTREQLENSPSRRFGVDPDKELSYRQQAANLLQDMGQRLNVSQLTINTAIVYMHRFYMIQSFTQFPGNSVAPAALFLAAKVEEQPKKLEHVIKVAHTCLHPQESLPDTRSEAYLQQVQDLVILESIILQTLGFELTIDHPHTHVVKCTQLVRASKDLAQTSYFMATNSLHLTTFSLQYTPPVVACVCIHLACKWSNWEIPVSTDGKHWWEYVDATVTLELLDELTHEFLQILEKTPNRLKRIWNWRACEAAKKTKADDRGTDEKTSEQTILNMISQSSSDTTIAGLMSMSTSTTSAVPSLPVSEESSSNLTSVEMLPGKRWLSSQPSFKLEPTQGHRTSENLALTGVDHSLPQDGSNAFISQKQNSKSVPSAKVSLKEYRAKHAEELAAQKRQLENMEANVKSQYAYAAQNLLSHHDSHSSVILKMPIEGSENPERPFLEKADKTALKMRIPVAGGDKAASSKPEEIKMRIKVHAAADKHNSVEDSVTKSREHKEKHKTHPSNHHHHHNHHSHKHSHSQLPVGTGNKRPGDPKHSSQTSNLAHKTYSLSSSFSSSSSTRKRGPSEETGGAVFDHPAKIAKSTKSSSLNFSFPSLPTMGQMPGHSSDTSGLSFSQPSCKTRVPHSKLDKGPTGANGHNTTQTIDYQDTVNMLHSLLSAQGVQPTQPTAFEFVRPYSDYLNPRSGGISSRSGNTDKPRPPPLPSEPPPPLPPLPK
CDK9/cyclin T1, sequence (P50750 whole entry): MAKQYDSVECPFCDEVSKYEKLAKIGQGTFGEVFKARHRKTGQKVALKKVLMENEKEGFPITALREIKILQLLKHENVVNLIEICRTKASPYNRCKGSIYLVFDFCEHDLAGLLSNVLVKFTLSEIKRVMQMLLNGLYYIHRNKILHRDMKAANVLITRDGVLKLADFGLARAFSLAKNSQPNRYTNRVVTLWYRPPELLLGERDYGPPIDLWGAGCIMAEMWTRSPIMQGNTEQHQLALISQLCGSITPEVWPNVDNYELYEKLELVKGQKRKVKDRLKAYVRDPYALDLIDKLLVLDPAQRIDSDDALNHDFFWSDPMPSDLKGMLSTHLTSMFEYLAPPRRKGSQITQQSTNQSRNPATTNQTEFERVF

| SMILES | IC50 (CDK9/cyclin T1) [nM] | further results |
| --- | --- | --- |
| CCOP(=O)(Oc1cccc(Nc2cc(-c3ccccc3OC)ncn2)c1)c1ccccc1 (stereo not given) | 3100 |  |
| CCOP(=O)(CC)Cc1ccc(Nc2cc(-c3cccc(N)c3)ncn2)cc1 (stereo not given) | 7530 |  |
| CCOP(=O)(CC)Cc1ccc(Nc2cc(-c3ccccc3OC)ncn2)cc1 (stereo not given) | 743 |  |
| COc1ccccc1-c1cc(Nc2ccc(P(=O)(O)O)cc2)ncn1 | 580 |  |
| CCOP(=O)(OCC)c1cccc(Nc2cc(-c3cccc([N+](=O)[O-])c3)ncn2)c1 | > 10000 |  |
| CCOP(=O)(CC)c1cccc(Nc2cc(-c3cccc(N)c3)ncn2)c1 (stereo not given) | 9800 |  |
| O=[N+]([O-])c1cccc(-c2cc(Nc3cccc(P(=O)(O)O)c3)ncn2)c1 | 4100 |  |
| CCOP(=O)(Oc1cccc(Nc2cc(-c3cccc([N+](=O)[O-])c3)ncn2)c1)c1ccccc1 (stereo not given) | > 10000 |  |
| CCOP(=O)(Cc1cccc(Nc2cc(-c3ccccc3OC)ncn2)c1)c1ccccc1 (stereo not given) | 517 |  |
| CCOP(=O)(CC)c1ccc(Nc2cc(-c3ccccc3OC)ncn2)cc1 (stereo not given) | 418 |  |
| CCOP(=O)(CC)Cc1cccc(Nc2cc(-c3cccc([N+](=O)[O-])c3)ncn2)c1 (stereo not given) | 6430 |  |
| CCCP(=O)(Cc1cccc(Nc2cc(-c3ccccc3Oc3ccccc3)ncn2)c1)OCC (stereo not given) | 601 |  |
| O=[N+]([O-])c1cccc(-c2cc(Nc3ccc(CP(=O)(O)O)cc3)ncn2)c1 | 2100 |  |
| CCCP(=O)(Cc1cccc(Nc2cc(-c3ccc(OC)cc3)ncn2)c1)OCC (stereo not given) | 5410 |  |
| CCOP(=O)(Cc1ccc(Nc2cc(-c3ccccc3OC)ncn2)cc1)OCC | 490 | inhibition [1]: 77%; inhibition [2]: 51% |
| CCOP(=O)(Cc1ccc(Nc2cc(-c3cccc(N)c3)ncn2)cc1)OCC | 3110 | inhibition [1]: 14%; inhibition [2]: 30% |
| CCCP(=O)(Cc1cccc(Nc2cc(-c3ccc(F)cc3OC)ncn2)c1)OCC (stereo not given) | 186 |  |
| CCOP(=O)(OCC)C(O)c1cccc(Nc2cc(-c3cccc(N)c3)ncn2)c1 (stereo not given) | 1400 |  |
| CCCP(=O)(Cc1cccc(Nc2cc(-c3cccc([N+](=O)[O-])c3)ncn2)c1)OCC (stereo not given) | 8060 |  |
| CCOP(=O)(OCC)C(O)c1ccc(Nc2cc(-c3cccc([N+](=O)[O-])c3)ncn2)cc1 (stereo not given) | 4580 |  |
| CCOP(=O)(Oc1ccc(Nc2cc(-c3ccccc3OC)ncn2)cc1)c1ccccc1 (stereo not given) | 2840 |  |
| CCCP(=O)(Cc1cccc(Nc2cc(-c3cccc(OC)c3OC)ncn2)c1)OCC (stereo not given) | 2390 |  |

| SMILES | IC50 (CDK9/cyclin T1) [nM] | further results |
| --- | --- | --- |
| CCOP(=O)(CC)Cc1cc(Nc2cc(-c3cccc(N)c3)ncn2)ccc1C (stereo not given) | 346 |  |
| CCOP(=O)(OCC)c1cccc(Nc2cc(-c3ccccc3OC)ncn2)c1 | 1040 |  |
| CCOP(=O)(Cc1cc(Nc2cc(-c3ccccc3OC)ncn2)ccc1C)OCC | 5220 |  |
| CCCP(=O)(OCC)c1ccc(Nc2cc(-c3cccc([N+](=O)[O-])c3)ncn2)cc1 (stereo not given) | > 10000 |  |
| CCOP(=O)(OCC)C(O)c1ccc(Nc2cc(-c3ccccc3OC)ncn2)cc1 (stereo not given) | 510 | inhibition [1]: 94%; inhibition [2]: 68% |
| CN1CC[C@H](c2c(O)cc(O)c3c(=O)cc(-c4ccccc4Cl)oc23)[C@H](O)C1 |  | inhibition [1]: 99%; inhibition [2]: 84% |
| CCOP(=O)(Cc1cccc(Nc2cc(-c3ccccc3OC)ncn2)c1)OCC | 333 | viability at 168 h, 2.5 µM [3]: 100%; viability at 168 h, 1.25 µM [4]: 91% |
| CCOP(=O)(CC)Cc1ccc(Nc2cc(-c3cccc([N+](=O)[O-])c3)ncn2)cc1 (stereo not given) | 7770 |  |
| CCOP(=O)(CC)Cc1cc(Nc2cc(-c3ccccc3OC)ncn2)ccc1C (stereo not given) | 366 |  |
| CCCP(=O)(Cc1cccc(Nc2cc(-c3ccccc3CC)ncn2)c1)OCC (stereo not given) | > 10000 |  |
| Nc1cccc(-c2cc(Nc3ccc(P(=O)(O)O)cc3)ncn2)c1 | 3320 | inhibition [1]: 98%; inhibition [2]: 67% |
| CCOP(=O)(OCC)c1ccc(Nc2cc(-c3ccccc3OC)ncn2)cc1 | 1020 | inhibition [1]: 69%; inhibition [2]: 22% |
| CCOP(=O)(CC)c1ccc(Nc2cc(-c3cccc(N)c3)ncn2)cc1 (stereo not given) | > 10000 |  |
| CCOP(=O)(c1ccccc1)c1ccc(Nc2cc(-c3ccccc3OC)ncn2)cc1 (stereo not given) | 523 |  |
| CCCP(=O)(Cc1cccc(Nc2cc(-c3cccc(N)c3)ncn2)c1)OCC (stereo not given) | 682 |  |
| CCOP(=O)(OCC)c1ccc(Nc2cc(-c3cccc(N)c3)ncn2)cc1 | > 10000 | inhibition [1]: 18%; inhibition [2]: 35% |
| Nc1cccc(-c2cc(Nc3ccc(CP(=O)(O)O)cc3)ncn2)c1 | 1130 |  |
| CCOP(=O)(CC)c1ccc(Nc2cc(-c3cccc([N+](=O)[O-])c3)ncn2)cc1 (stereo not given) | > 10000 |  |
| CCOP(=O)(CC)c1cccc(Nc2cc(-c3cccc([N+](=O)[O-])c3)ncn2)c1 (stereo not given) | > 10000 |  |
| CCOP(=O)(c1ccccc1)c1ccc(Nc2cc(-c3cccc([N+](=O)[O-])c3)ncn2)cc1 (stereo not given) | > 10000 |  |
| CCOP(=O)(Cc1cccc(Nc2cc(-c3cccc(N)c3)ncn2)c1)c1ccccc1 (stereo not given) | 1020 |  |
| CCOP(=O)(Cc1cccc(Nc2cc(-c3cccc([N+](=O)[O-])c3)ncn2)c1)c1ccccc1 (stereo not given) | > 10000 |  |

| SMILES | IC50 (CDK9/cyclin T1) [nM] | further results |
| --- | --- | --- |
| CCOP(=O)(CC)Cc1cccc(Nc2cc(-c3ccccc3OCc3ccccc3)ncn2)c1 (stereo not given) | 212 | viability at 168 h, 2.5 µM [3]: 94%; viability at 168 h, 1.25 µM [4]: 98%; Host cell viability relative to infected untreated cells [5]: 135% |
| CCP(=O)(O)Cc1cccc(Nc2cc(-c3ccccc3OCc3ccccc3)ncn2)c1 | 163 | viability at 168 h, 2.5 µM [3]: 104%; viability at 168 h, 1.25 µM [4]: 110%; Host cell viability relative to infected untreated cells [5]: 124% |
| CCCP(=O)(OCC)c1ccc(Nc2cc(-c3cccc(N)c3)ncn2)cc1 (stereo not given) | > 10000 |  |
| CCOP(=O)(OCC)C(O)c1cccc(Nc2cc(-c3cccc([N+](=O)[O-])c3)ncn2)c1 (stereo not given) | > 10000 |  |
| CCCP(=O)(OCC)c1ccc(Nc2cc(-c3ccccc3OC)ncn2)cc1 (stereo not given) | 1150 |  |
| CCOP(=O)(Oc1cccc(Nc2cc(-c3cccc(N)c3)ncn2)c1)c1ccccc1 (stereo not given) | 5330 |  |
| CCCP(=O)(Cc1ccc(Nc2cc(-c3ccccc3OC)ncn2)cc1)OCC (stereo not given) | 652 |  |
| CCCP(=O)(Cc1cccc(Nc2cc(-c3ccccc3OC(C)C)ncn2)c1)OCC (stereo not given) | 210 |  |
| CCOP(=O)(Oc1cc(Nc2cc(-c3ccccc3OC)ncn2)ccc1C)c1ccccc1 (stereo not given) | 4140 | inhibition [1]: 8%; inhibition [2]: 19% |
| CCOP(=O)(Cc1cccc(Nc2cc(-c3cccc(N)c3)ncn2)c1)OCC | 332 | Host cell viability relative to infected untreated cells [5]: 96% |
| CCCP(=O)(Cc1cccc(Nc2cc(-c3cccc(OCc4ccccc4)c3)ncn2)c1)OCC (stereo not given) | > 10000 |  |
| CCOP(=O)(OCC)c1ccc(Nc2cc(-c3cccc([N+](=O)[O-])c3)ncn2)cc1 | > 10000 |  |
| CCOP(=O)(CC)c1cccc(Nc2cc(-c3ccccc3OC)ncn2)c1 (stereo not given) | 842 |  |
| CCCP(=O)(Cc1ccc(Nc2cc(-c3cccc([N+](=O)[O-])c3)ncn2)cc1)OCC (stereo not given) | 5530 |  |
| CCCP(=O)(Cc1cccc(Nc2cc(-c3cccc(OC)c3)ncn2)c1)OCC (stereo not given) | 6940 |  |
| CCCP(=O)(Cc1ccc(Nc2cc(-c3cccc(N)c3)ncn2)cc1)OCC (stereo not given) | 7470 |  |
| CCOP(=O)(c1ccccc1)c1ccc(Nc2cc(-c3cccc(N)c3)ncn2)cc1 (stereo not given) | 6500 |  |
| CCOP(=O)(Cc1cccc(Nc2cc(-c3cccc([N+](=O)[O-])c3)ncn2)c1)OCC | 9870 |  |
| CCOP(=O)(Cc1ccc(Nc2cc(-c3cccc([N+](=O)[O-])c3)ncn2)cc1)OCC | > 10000 |  |
| CCOP(=O)(Nc1cc(Nc2cc(-c3ccccc3OC)ncn2)ccc1C)c1ccccc1 (stereo not given) | 5240 | inhibition [1]: 19%; inhibition [2]: 18% |
| CCOP(=O)(CC)Cc1cc(Nc2cc(-c3cccc([N+](=O)[O-])c3)ncn2)ccc1C (stereo not given) | 7020 |  |
| CCCP(=O)(Cc1cccc(Nc2cc(-c3ccccc3OCc3ccccc3)ncn2)c1)OCC (stereo not given) | 143 | viability at 168 h, 2.5 µM [3]: 93%; viability at 168 h, 1.25 µM [4]: 86%; Host cell viability relative to infected untreated cells [5]: 148% |
